Results collected from several papers.
Each line is one published result; the experiments were not run side by side.
Target: Tyrosine-protein kinase ITK/TSK (ITK, Homo sapiens, UniProt Q08881)
One construct used (Q08881 1-620): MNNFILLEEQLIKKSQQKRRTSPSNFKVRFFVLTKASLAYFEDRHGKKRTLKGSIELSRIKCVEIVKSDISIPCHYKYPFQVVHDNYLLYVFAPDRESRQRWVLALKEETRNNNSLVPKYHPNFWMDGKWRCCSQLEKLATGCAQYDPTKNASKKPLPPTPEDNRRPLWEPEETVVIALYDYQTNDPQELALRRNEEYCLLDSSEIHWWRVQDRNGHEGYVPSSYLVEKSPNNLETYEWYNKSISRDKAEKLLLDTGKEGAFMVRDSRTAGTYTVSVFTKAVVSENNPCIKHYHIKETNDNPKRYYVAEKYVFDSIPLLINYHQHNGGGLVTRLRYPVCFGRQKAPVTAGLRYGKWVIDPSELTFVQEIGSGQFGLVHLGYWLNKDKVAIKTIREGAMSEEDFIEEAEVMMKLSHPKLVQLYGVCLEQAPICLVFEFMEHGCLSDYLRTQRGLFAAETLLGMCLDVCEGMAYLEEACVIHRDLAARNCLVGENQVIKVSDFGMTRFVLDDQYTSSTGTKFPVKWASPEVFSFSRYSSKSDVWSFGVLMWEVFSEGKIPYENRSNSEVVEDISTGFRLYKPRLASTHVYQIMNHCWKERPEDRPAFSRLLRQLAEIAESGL

Structure (SMILES) | test | setting | remaining binding [%]
C[C@@H]1CCN(c2nccc(-c3cnn4ncccc34)n2)C1 | binding | 1 µM | 91
O=C(Nc1cccnn1)N1CC(C/C=C/c2cncc(Oc3ccc(C(F)(F)F)cn3)n2)C1 | cell-free assay, competition with immobilised ligand | 1 µM | 100
N[C@@H]1CCN(c2nccc(-c3cnn4ncccc34)n2)C1 | binding | 1 µM | 93
O=C(c1ccc(Nc2ncc(Cl)c(-c3cc4ccccc4s3)n2)cc1)N1CCC(N2CCCC2)CC1 | binding, competition with immobilised ligand | 1 µM | 50
COc1cnc(Nc2cccc(S(N)(=O)=O)c2)nc1N1CCN(c2ccccc2)CC1 | binding, competition with immobilised ligand | 1 µM | 95
O=C(NCC1CCOCC1)c1n[nH]cc1NC(=O)c1c(F)cccc1F | binding, competition with immobilised ligand | 1 µM | 100
COc1cnc(Nc2cccc(S(N)(=O)=O)c2)nc1N1CCN(c2ccccc2)C(=O)C1 | binding, competition with immobilised ligand | 1 µM | 100
CN(C)c1nccc(-c2cnn3ncccc23)n1 | binding | 1 µM | 100
O=C(NCCCN1CCOCC1)c1ccc(Nc2ncc(Cl)c(-c3ccc(Cl)s3)n2)cc1 | binding, competition with immobilised ligand | 1 µM | 40
FC(F)(F)Oc1cccc(-c2cnc3ccc(-c4ccncc4)nn23)c1 | cell-free assay, competition with immobilised ligand | 5 µM | 84
Cc1nccc(COC(=O)N2C[C@@H]3[C@@H](CNC(=O)c4ccc5[nH]nnc5c4)[C@@H]3C2)n1 | cell-free assay, competition with immobilised ligand | 1 µM | 100
Nc1ncc2c(n1)-c1c([nH]c3ccc(C#CC4CC4)cc13)CCCC2 | binding, competition with immobilised ligand | 1 µM | 92
Cn1nc(C(=O)NCc2ccc(C(=O)O)cc2)cc1-c1ccc2[nH]ccc2c1 | cell-free assay, competition with immobilised ligand | 0.1 µM | 85
CN(c1nccc(-c2cnn3ncccc23)n1)C1CC1 | binding | 1 µM | 100
COc1cc(-c2cn(C3CCc4c(F)cccc4N(CC(F)(F)F)C3=O)nn2)ccc1-n1cnc(C)c1 (centres unmarked) | cell-free assay, competition with immobilised ligand | 1 µM | 100
CN(CCCC(F)(F)F)c1nccc(-c2cnn3ncccc23)n1 | binding | 1 µM | 95
CN1CCN(c2cnc3c(C4CCN(C(=O)c5ccc(OC(F)(F)F)cc5N)CC4)ncnc3c2)CC1 | cell-free assay, competition with immobilised ligand | 1 µM | 100
F[C@@H]1CCN(c2nccc(-c3cnn4ncccc34)n2)C1 | binding | 1 µM | 100
CCC(=N\O)/C(C)=C/c1ccc(F)cc1 | cell-free assay, competition with immobilised ligand | 1 µM | 90
Cc1cnc(Nc2ccc(C(=O)N3CCC(N4CCCC4)CC3)cc2)nc1-c1cc2ccccc2s1 | binding, competition with immobilised ligand | 1 µM | 59
